For 18 compounds, IC50 results are on record in ChEMBL document CHEMBL1667724, “Landomycins P-W, cytotoxic angucyclines from Streptomyces cyanogenus S-136” (J Nat Prod, 2011).

In one assay the test system is MCF7. Kind of assay: Cytotoxicity against ER-positive human MCF7 cells after 24 hrs by trypan blue staining. It is filed as functional, cell-based. In outline:
(§1)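 Cells grown in DMEM; 50 × 10^3 cells per well seeded and left to attach overnight, then medium replaced with fresh medium containing a range of compound concentrations for 24 hours at 37 °C. Adherent plus floating cells pooled, resuspended in PBS, and stained with 0.4% trypan blue for 3 min. Live and dead cells counted on a hemocytometer. IC50 taken from dose-response curves as the mean of three experiments. Ethanol served as positive control and untreated medium as negative control.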

Assay [1] is described as follows: Cytotoxicity against ER-refractory human MDA231 cells after 24 hrs by trypan blue staining. It is filed as functional, cell-based. The conditions noted are these: MDA-MB-231, 24 h. The gist of the method:
as §1

Where [2] appears, read: Homo sapiens, MCF7, 24 h, read-out: IC50.

A word on the IC50: it is the concentration needed to halve the response being measured. For the compound `Cc1cc(O)c2c(c1)C[C@@H](O)C1=C2C(=O)c2c(O)ccc(O[C@H]3C[C@@H](O)[C@H](O[C@H]4C[C@@H](O[C@H]5CC[C@H](O[C@H]6C[C@@H](O)[C@H](O[C@H]7C[C@@H](O[C@H]8CC[C@H](O)[C@H](C)O8)[C@H](O)[C@@H](C)O7)[C@@H](C)O6)[C@H](C)O5)[C@H](O)[C@@H](C)O4)[C@@H](C)O3)c2C1=O` [LANDOMYCIN A], the IC50 was determined as 2500 nM with MCF7 (setting [2]) and 1400 nM in assay [1].

With `Cc1cc(O)c2c(c1)C[C@@H](O)C1=C2C(=O)c2c(O)ccc(O[C@H]3C[C@@H](O)[C@H](O[C@H]4C[C@@H](O[C@H]5CC[C@H](O[C@H]6C[C@@H](O)[C@H](O[C@H]7C[C@@H](O)[C@H](O)[C@@H](C)O7)[C@@H](C)O6)[C@H](C)O5)[C@H](O)[C@@H](C)O4)[C@@H](C)O3)c2C1=O` [LANDOMYCIN B], the concentration for half-maximal inhibition (IC50) amounted to 4250 nM in the assay with MCF7 (setting [2]) and 1800 nM in assay [1].

For the compound `Cc1cc(O)c2c3c(ccc2c1)C(=O)c1c(O[C@H]2C[C@@H](O)[C@H](O[C@H]4C[C@@H](O[C@H]5CC[C@H](O[C@H]6C[C@@H](O)[C@H](O[C@H]7C[C@@H](O[C@H]8CC[C@H](O)[C@H](C)O8)[C@H](O)[C@@H](C)O7)[C@@H](C)O6)[C@H](C)O5)[C@H](O)[C@@H](C)O4)[C@@H](C)O2)cccc1C3=O` [LANDOMYCIN T], the IC50 result with MCF7 (mcf7) is “Not Active”; in assay [1], 1850 nM.

As for `Cc1cc(O)c2c(c1)C[C@@H](O)C1=C2C(=O)c2cccc(O[C@H]3C[C@@H](O)[C@H](O[C@H]4C[C@@H](O[C@H]5CC[C@H](O[C@H]6C[C@@H](O)[C@H](O[C@H]7C[C@@H](O)[C@H](O)[C@@H](C)O7)[C@@H](C)O6)[C@H](C)O5)[C@H](O)[C@@H](C)O4)[C@@H](C)O3)c2C1=O` [LANDOMYCIN V], the figures for the IC50 (with MCF7 (setting [2]); in assay [1]) were 6100 nM and 1500 nM, respectively.

For `C[C@]1(O)CC(=O)c2c(ccc3c2C(=O)c2cccc(O)c2C3=O)C1` [TETRANGOMYCIN], the IC50 entry with MCF7 (mcf7) was “Not Active”; in assay [1], 1550 nM.

For the compound `Cc1cc(O)c2c(c1)C[C@@H](O)C1=C2C(=O)c2cccc(O[C@H]3C[C@@H](O)[C@H](O[C@H]4C[C@@H](O[C@H]5CC[C@H](O[C@H]6C[C@@H](O)[C@H](O[C@H]7C[C@@H](O[C@H]8CC[C@H](O)[C@H](C)O8)[C@H](O)[C@@H](C)O7)[C@@H](C)O6)[C@H](C)O5)[C@H](O)[C@@H](C)O4)[C@@H](C)O3)c2C1=O` [LANDOMYCIN S], the 50% inhibitory concentration (IC50) in the assay on MCF7 (setting [2]) was determined as 6700 nM; in assay [1], 1500 nM.

For `Cc1cc(O)c2c3c(ccc2c1)C(=O)c1c(O)cccc1C3=O` [TETRANGULOL], the IC50 result in the assay on MCF7 (mcf7) was “Not Active”; in assay [1] it was 1500 nM.

As for `Cc1cc(O)c2c3c(ccc2c1)C(=O)c1c(O[C@H]2C[C@@H](O)[C@H](O[C@H]4C[C@@H](O[C@H]5CC[C@H](O)[C@H](C)O5)[C@H](O)[C@@H](C)O4)[C@@H](C)O2)ccc(O)c1C3=O` [LANDOMYCIN Q], the values for the IC50 entry (in the assay with MCF7 (mcf7); in assay [1]) were “Not Active” and 3850 nM, respectively.

For the compound `Cc1cc(O)c2c3c(ccc2c1)C(=O)c1c(O[C@H]2C[C@@H](O)[C@H](O[C@H]4C[C@@H](O[C@H]5CC[C@H](O)[C@H](C)O5)[C@H](O)[C@@H](C)O4)[C@@H](C)O2)cccc1C3=O` [LANDOMYCIN P], the IC50 entry was “Not Active” in the assay with MCF7 (mcf7) and 3550 nM in assay [1].

Regarding `Cc1cc(O)c2c3c(ccc2c1)C(=O)c1c(O[C@H]2C[C@@H](O)[C@H](O[C@H]4C[C@@H](O)[C@H](O)[C@@H](C)O4)[C@@H](C)O2)cccc1C3=O` [LANDOMYCIN O], the figures for the IC50 result (in the assay with MCF7 (mcf7); in assay [1]) were “Not Active” and 3550 nM, respectively.

For the compound `Cc1cc(O)c2c3c(ccc2c1)C(=O)c1c(O[C@H]2C[C@@H](O)[C@H](O[C@H]4C[C@@H](O[C@H]5CC[C@H](O[C@H]6C[C@@H](O)[C@H](O[C@H]7C[C@@H](O[C@H]8CC[C@H](O)[C@H](C)O8)[C@H](O)[C@@H](C)O7)[C@@H](C)O6)[C@H](C)O5)[C@H](O)[C@@H](C)O4)[C@@H](C)O2)ccc(O)c1C3=O` [LANDOMYCIN U], the values for the IC50 (with MCF7 (setting [2]); in assay [1]) were 2100 nM and 7300 nM, respectively.

For the compound `Cc1cc(O)c2c3c(ccc2c1)C(=O)c1c(O[C@H]2C[C@@H](O)[C@H](O[C@H]4C[C@@H](O)[C@H](O)[C@@H](C)O4)[C@@H](C)O2)ccc(O)c1C3=O` [LANDOMYCIN R], the IC50 result was “Not Active” in the assay on MCF7 (mcf7) and 1700 nM in assay [1].

As for `Cc1cc(O)c2c3c(ccc2c1)C(=O)c1c(O[C@H]2C[C@@H](O)[C@H](O[C@H]4C[C@@H](O[C@H]5CC[C@H](O[C@H]6C[C@@H](O)[C@H](O[C@H]7C[C@@H](O)[C@H](O)[C@@H](C)O7)[C@@H](C)O6)[C@H](C)O5)[C@H](O)[C@@H](C)O4)[C@@H](C)O2)cccc1C3=O` [LANDOMYCIN M], the IC50 in the assay on MCF7 (setting [2]) is 7100 nM; in assay [1] it was 1900 nM.

For the compound `Cc1cc(O)c2c3c(ccc2c1)C(=O)c1c(O)ccc(O)c1C3=O` [ANHYDROLANDOMYCINONE], the values for the IC50 (with MCF7 (setting [2]); in assay [1]) were 1800 nM and 2000 nM, respectively.

For `Cc1cc(O)c2c3c(ccc2c1)C(=O)c1c(O[C@H]2C[C@@H](O)[C@H](O[C@H]4C[C@@H](O[C@H]5CC[C@H](O[C@H]6C[C@@H](O)[C@H](O[C@H]7C[C@@H](O)[C@H](O)[C@@H](C)O7)[C@@H](C)O6)[C@H](C)O5)[C@H](O)[C@@H](C)O4)[C@@H](C)O2)ccc(O)c1C3=O` [LANDOMYCIN W], the IC50 is 6900 nM with MCF7 (setting [2]) and 2650 nM in assay [1].

Consider `Cc1cc(O)c2c(c1)C[C@@H](O)C1=C2C(=O)c2c(O)ccc(O[C@H]3C[C@@H](O)[C@H](O[C@H]4C[C@@H](O)[C@H](O)[C@@H](C)O4)[C@@H](C)O3)c2C1=O` [LANDOMYCIN D], for which the IC50 in the assay with MCF7 (setting [2]) worked out at 7600 nM; in assay [1] it was 1750 nM.

`Cc1cc(O)c2c(c1)C[C@@H](O)C1=C2C(=O)c2cccc(O[C@H]3C[C@@H](O)[C@H](O[C@H]4C[C@@H](O)[C@H](O)[C@@H](C)O4)[C@@H](C)O3)c2C1=O` [LANDOMYCIN F]: the results for the IC50 entry (in the assay with MCF7 (mcf7); in assay [1]) were “Not Active” and 1800 nM, respectively.

Consider `Cc1cc(O)c2c(c1)C[C@@H](O)C1=C2C(=O)c2c(O)ccc(O)c2C1=O` [LANDOMYCINONE], for which the figures for the IC50 (in the assay with MCF7 (setting [2]); in assay [1]) were 2100 nM and 1400 nM, respectively.
